Laboratory results published in ChEMBL document CHEMBL5058577, “EUbOPEN Chemogenomics Library 2 (Multiplex)” (2022).

Tested on: HEK-293T
Experiment: Multiplex assay against HEK293T
Format: toxicity, cell-based
Details: human
Method in brief: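 Live cells were stained at seeding with Hoechst33342, BioTracker Green Microtubule Cytoskeleton Dye, MitoTracker Red and Annexin V Alexa Fluor 680, then imaged on a CQ1 microscope at 37°C and 5% CO2 after compound addition. CellPathfinder machine-learning gating split cells into Hoechst high-intensity objects or normal cells. Normal cells were split into healthy, pyknosed or fragmented nuclei, and pyknosed cells into mitotic or apoptotic. Tubulin, mitochondrial-mass and membrane-permeability phenotypes are per cents of healthy-nucleus cells.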

[1] = 12 h, 1 µM, compound concentration 1 uM, replicate 1
[2] = 12 h, 1 µM, compound concentration 1 uM, replicate 2
[3] = 12 h, 10 µM, compound concentration 10 uM, replicate 1
[4] = 12 h, 10 µM, compound concentration 10 uM, replicate 2
[5] = 24 h, 1 µM, compound concentration 1 uM, replicate 1
[6] = 24 h, 1 µM, compound concentration 1 uM, replicate 2
[7] = 24 h, 10 µM, compound concentration 10 uM, replicate 1
[8] = 24 h, 10 µM, compound concentration 10 uM, replicate 2
[9] = 48 h, 1 µM, compound concentration 1 uM, replicate 1
[10] = 48 h, 1 µM, compound concentration 1 uM, replicate 2
[11] = 48 h, 10 µM, compound concentration 10 uM, replicate 1
[12] = 48 h, 10 µM, compound concentration 10 uM, replicate 2

CCOc1c2c(c(OCC)c3ncccc13)CN(c1ccc(CS(=O)(=O)NC(=O)Cc3ccccc3OC)cc1C)C2=O
Population Apoptotic (%) [1]: 33% | Population Fragmented Nuclei (%) [1]: 3% | Population Healthy Nuclei (%) [1]: 81% | Population Hoechst High Intensity Objects (%) [1]: 6% | Population Membrane Permeable-Phenotype (%) [1]: 0% | Population Mitochondria Different-Phenotype (%) [1]: 43% | Population Mitotic Cells (%) [1]: 66% | Population Normal (%) [1]: 93% | Population Pyknosed Nuclei (%) [1]: 14% | Population Tubulin-Different-Phenotype (%) [1]: 31% | Total Cell Count [1]: 356 | Population Apoptotic (%) [2]: 35% | Population Fragmented Nuclei (%) [2]: 5% | Population Healthy Nuclei (%) [2]: 82% | Population Hoechst High Intensity Objects (%) [2]: 5% | Population Mitochondria Different-Phenotype (%) [2]: 54% | Population Mitotic Cells (%) [2]: 64% | Population Normal (%) [2]: 94% | Population Pyknosed Nuclei (%) [2]: 12% | Population Tubulin-Different-Phenotype (%) [2]: 16% | Total Cell Count [2]: 355 | Population Apoptotic (%) [3]: 45% | Population Fragmented Nuclei (%) [3]: 9% | Population Healthy Nuclei (%) [3]: 78% | Population Hoechst High Intensity Objects (%) [3]: 4% | Population Membrane Permeable-Phenotype (%) [3]: 0% | Population Mitochondria Different-Phenotype (%) [3]: 49% | Population Mitotic Cells (%) [3]: 54% | Population Normal (%) [3]: 95% | Population Pyknosed Nuclei (%) [3]: 12% | Population Tubulin-Different-Phenotype (%) [3]: 34% | Total Cell Count [3]: 367 | Population Apoptotic (%) [4]: 53% | Population Fragmented Nuclei (%) [4]: 7% | Population Healthy Nuclei (%) [4]: 76% | Population Hoechst High Intensity Objects (%) [4]: 9% | Population Mitochondria Different-Phenotype (%) [4]: 72% | Population Mitotic Cells (%) [4]: 46% | Population Normal (%) [4]: 90% | Population Pyknosed Nuclei (%) [4]: 16% | Population Tubulin-Different-Phenotype (%) [4]: 29% | Total Cell Count [4]: 362 | Population Apoptotic (%) [5]: 35% | Population Fragmented Nuclei (%) [5]: 11% | Population Healthy Nuclei (%) [5]: 73% | Population Hoechst High Intensity Objects (%) [5]: 5% | Population Membrane Permeable-Phenotype (%) [5]: 0% | Population Mitochondria Different-Phenotype (%) [5]: 28% | Population Mitotic Cells (%) [5]: 64% | Population Normal (%) [5]: 94% | Population Pyknosed Nuclei (%) [5]: 14% | Population Tubulin-Different-Phenotype (%) [5]: 20% | Total Cell Count [5]: 462 | Population Apoptotic (%) [6]: 27% | Population Fragmented Nuclei (%) [6]: 5% | Population Healthy Nuclei (%) [6]: 85% | Population Hoechst High Intensity Objects (%) [6]: 3% | Population Mitochondria Different-Phenotype (%) [6]: 27% | Population Mitotic Cells (%) [6]: 72% | Population Normal (%) [6]: 96% | Population Pyknosed Nuclei (%) [6]: 8% | Population Tubulin-Different-Phenotype (%) [6]: 10% | Total Cell Count [6]: 473 | Population Apoptotic (%) [7]: 18% | Population Fragmented Nuclei (%) [7]: 10% | Population Healthy Nuclei (%) [7]: 75% | Population Hoechst High Intensity Objects (%) [7]: 4% | Population Membrane Permeable-Phenotype (%) [7]: 0% | Population Mitochondria Different-Phenotype (%) [7]: 36% | Population Mitotic Cells (%) [7]: 81% | Population Normal (%) [7]: 95% | Population Pyknosed Nuclei (%) [7]: 14% | Population Tubulin-Different-Phenotype (%) [7]: 28% | Total Cell Count [7]: 446 | Population Apoptotic (%) [8]: 32% | Population Fragmented Nuclei (%) [8]: 8% | Population Healthy Nuclei (%) [8]: 82% | Population Hoechst High Intensity Objects (%) [8]: 8% | Population Membrane Permeable-Phenotype (%) [8]: 1% | Population Mitochondria Different-Phenotype (%) [8]: 49% | Population Mitotic Cells (%) [8]: 67% | Population Normal (%) [8]: 91% | Population Pyknosed Nuclei (%) [8]: 9% | Population Tubulin-Different-Phenotype (%) [8]: 17% | Total Cell Count [8]: 481 | Population Apoptotic (%) [9]: 29% | Population Fragmented Nuclei (%) [9]: 13% | Population Healthy Nuclei (%) [9]: 79% | Population Hoechst High Intensity Objects (%) [9]: 3% | Population Membrane Permeable-Phenotype (%) [9]: 0% | Population Mitochondria Different-Phenotype (%) [9]: 20% | Population Mitotic Cells (%) [9]: 70% | Population Normal (%) [9]: 96% | Population Pyknosed Nuclei (%) [9]: 6% | Population Tubulin-Different-Phenotype (%) [9]: 13% | Total Cell Count [9]: 822 | Population Apoptotic (%) [10]: 33% | Population Fragmented Nuclei (%) [10]: 11% | Population Healthy Nuclei (%) [10]: 83% | Population Hoechst High Intensity Objects (%) [10]: 1% | Population Mitochondria Different-Phenotype (%) [10]: 14% | Population Mitotic Cells (%) [10]: 66% | Population Normal (%) [10]: 98% | Population Pyknosed Nuclei (%) [10]: 5% | Population Tubulin-Different-Phenotype (%) [10]: 7% | Total Cell Count [10]: 770 | Population Apoptotic (%) [11]: 41% | Population Fragmented Nuclei (%) [11]: 13% | Population Healthy Nuclei (%) [11]: 78% | Population Hoechst High Intensity Objects (%) [11]: 4% | Population Membrane Permeable-Phenotype (%) [11]: 1% | Population Mitochondria Different-Phenotype (%) [11]: 32% | Population Mitotic Cells (%) [11]: 58% | Population Normal (%) [11]: 95% | Population Pyknosed Nuclei (%) [11]: 8% | Population Tubulin-Different-Phenotype (%) [11]: 16% | Total Cell Count [11]: 631 | Population Apoptotic (%) [12]: 33% | Population Fragmented Nuclei (%) [12]: 12% | Population Healthy Nuclei (%) [12]: 81% | Population Hoechst High Intensity Objects (%) [12]: 3% | Population Membrane Permeable-Phenotype (%) [12]: 0% | Population Mitochondria Different-Phenotype (%) [12]: 22% | Population Mitotic Cells (%) [12]: 66% | Population Normal (%) [12]: 96% | Population Pyknosed Nuclei (%) [12]: 6% | Population Tubulin-Different-Phenotype (%) [12]: 11% | Total Cell Count [12]: 724
